Test results from ChEMBL document CHEMBL2086249, “Use of small-molecule crystal structures to address solubility in a novel series of G protein coupled receptor 119 agonists: optimization of a lead and in vivo evaluation” (J Med Chem, 2012).

Experiments:
physchem = conditions: pH 7.4
[1] = Cmax in Beagle dog at 5 mg/kg; type: ADME, organism-based, Canis lupus familiaris; set-up: dose 5 mg/kg; conditions: in vivo
[2] = AUC (0 to 24 hrs) in Beagle dog at 50 mg/kg; type: ADME, organism-based, Canis lupus familiaris; set-up: time < 24 hr, dose 50 mg/kg; conditions: plasma
[3] = Cmax in Han Wistar rat at 5 mg/kg; type: ADME, organism-based; set-up: dose 5 mg/kg; conditions: in vivo
[4] = Half life in Han Wistar rat at 5 mg/kg, po; type: ADME, organism-based; set-up: dose 5 mg/kg, route oral; conditions: in vivo
In short: (§1)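 Single-dose PK in C57BL6 mice, Han Wistar rats and beagle dogs. Intravenous 2 mg/kg in 5% DMSO/95% (hydroxypropyl)-β-cyclodextrin. Oral dosing as a suspension in aqueous 0.1% (w/v) pluronic F127, at 5 mg/kg for mouse and rat and 13 mg/kg for dog. Dose volume 5 mL/kg for rodents and 2 mL/kg for dog.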

[5] = Cmax in Beagle dog at 10 mg/kg; type: ADME, organism-based, Canis lupus familiaris; set-up: dose 10 mg/kg; conditions: in vivo
[6] = Half life in C57BL6 mouse at 5 mg/kg, po; type: ADME, organism-based; set-up: dose 5 mg/kg, route oral; conditions: in vivo
In short: as §1

[7] = Intrinsic clearance in rat hepatocytes assessed per million cells; type: ADME, cell-based, Hepatocyte; conditions: read-out: CLH
[8] = Oral bioavailability in Han Wistar rat at 5 mg/kg; type: ADME, organism-based; conditions: in vivo
In short: (§2)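 IV dose 2 mg/kg in 5% DMSO/95% (hydroxypropyl)-β-cyclodextrin; oral dose given as suspension in aqueous 0.1% pluronic F127, 5 mg/kg for mouse and rat, 13 mg/kg for dog. Dose volumes 5 mL/kg (mouse, rat) and 2 mL/kg (dog). Animals were C57BL6 mice, Han Wistar rats and beagle dogs.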

[9] = AUC (0 to 12 hrs) in C57BL6 mouse at 100 mg/kg; type: ADME, organism-based; set-up: time < 12 hr, dose 100 mg/kg; conditions: plasma
[10] = Oral bioavailability in Beagle dog at 13 mg/kg; type: ADME, organism-based, Canis lupus familiaris; conditions: in vivo
In short: as §1

[11] = Plasma clearance in C57BL6 mouse at 2 mg/kg, iv and 5 mg/kg, po; type: ADME, organism-based
In short: as §2

[12] = Volume of distribution at steady state in C57BL6 mouse at 2 mg/kg, iv and 5 mg/kg, po; type: ADME, organism-based; conditions: in vivo, read-out: Vdss
In short: as §2

[13] = AUC (0 to 24 hrs) in Beagle dog at 10 mg/kg; type: ADME, organism-based, Canis lupus familiaris; set-up: time < 24 hr, dose 10 mg/kg; conditions: plasma
[14] = AUC (0 to 24 hrs) in Beagle dog at 5 mg/kg; type: ADME, organism-based, Canis lupus familiaris; set-up: time < 24 hr, dose 5 mg/kg; conditions: plasma
[15] = Cmax in Beagle dog at 50 mg/kg; type: ADME, organism-based, Canis lupus familiaris; set-up: dose 50 mg/kg; conditions: in vivo
[16] = Cmax in Beagle dog at 1 mg/kg; type: ADME, organism-based, Canis lupus familiaris; set-up: dose 1 mg/kg; conditions: in vivo
[17] = Half life in Han Wistar rat at 2 mg/kg, iv; type: ADME, organism-based; set-up: dose 2 mg/kg, route intravenous; conditions: in vivo
In short: as §1

[18] = AUC (0 to 12 hrs) in C57BL6 mouse at 5 mg/kg; type: ADME, organism-based; set-up: time < 12 hr, dose 5 mg/kg; conditions: plasma
[19] = Cmax in C57BL6 mouse at 5 mg/kg; type: ADME, organism-based; set-up: dose 5 mg/kg; conditions: in vivo
[20] = Intrinsic clearance in mouse hepatocytes assessed per million cells; type: ADME, cell-based, Hepatocyte; conditions: read-out: CLH
[21] = Cmax in Han Wistar rat at 100 mg/kg; type: ADME, organism-based; set-up: dose 100 mg/kg; conditions: in vivo
[22] = Plasma clearance in Han Wistar rat at 2 mg/kg, iv and 5 mg/kg, po; type: ADME, organism-based
In short: as §2

[23] = Volume of distribution at steady state in Han Wistar rat at 2 mg/kg, iv and 5 mg/kg, po; type: ADME, organism-based; conditions: in vivo, read-out: Vdss
In short: as §2

[24] = Cmax in C57BL6 mouse at 100 mg/kg; type: ADME, organism-based; set-up: dose 100 mg/kg; conditions: in vivo
[25] = Volume of distribution at steady state in Beagle dog at 2 mg/kg, iv and 13 mg/kg, po; type: ADME, organism-based, Canis lupus familiaris; conditions: in vivo, read-out: Vdss
In short: as §2

[26] = Drug excretion in bile-duct cannulated Han Wistar rat bile; type: ADME; conditions: in vivo
[27] = Oral bioavailability in C57BL6 mouse at 5 mg/kg; type: ADME, organism-based; conditions: in vivo
In short: as §2

[28] = AUC (0 to 6 hrs) in C57BL6 mouse at 30 mg/kg; type: ADME, organism-based; set-up: time < 6 hr, dose 30 mg/kg; conditions: plasma
[29] = Half life in Beagle dog at 2 mg/kg, iv; type: ADME, organism-based, Canis lupus familiaris; set-up: dose 2 mg/kg, route intravenous; conditions: in vivo
In short: as §1

[30] = AUC (0 to 24 hrs) in Han Wistar rat at 100 mg/kg; type: ADME, organism-based; set-up: time < 24 hr, dose 100 mg/kg; conditions: plasma
[31] = Half life in Beagle dog at 13 mg/kg, po; type: ADME, organism-based, Canis lupus familiaris; set-up: dose 13 mg/kg, route oral; conditions: in vivo
In short: as §1

[32] = AUC (0 to 24 hrs) in Han Wistar rat at 5 mg/kg; type: ADME, organism-based; set-up: time < 24 hr, dose 5 mg/kg; conditions: plasma
[33] = Drug excretion in bile-duct cannulated Han Wistar rat urine; type: ADME; conditions: in vivo
[34] = Intrinsic clearance in dog hepatocytes assessed per million cells; type: ADME, cell-based, Canis lupus familiaris, Hepatocyte; conditions: read-out: CLH
[35] = Apparent permeability across apical to basolateral side of human Caco2 cells at 10 uM; type: ADME, cell-based; conditions: Caco-2
[36] = Cmax in C57BL6 mouse at 30 mg/kg; type: ADME, organism-based; set-up: dose 30 mg/kg; conditions: in vivo
[37] = AUC (0 to 24 hrs) in Beagle dog at 1 mg/kg; type: ADME, organism-based, Canis lupus familiaris; set-up: time < 24 hr, dose 1 mg/kg; conditions: plasma
[38] = Plasma clearance in Beagle dog at 2 mg/kg, iv and […] mg/kg, po; type: ADME, organism-based, Canis lupus familiaris
[39] = Hydrolytic stability of the compound at pH 1 to 10; type: physicochemical; conditions: buffer
[40] = Half life in C57BL6 mouse at 2 mg/kg, iv; type: ADME, organism-based; set-up: dose 2 mg/kg, route intravenous; conditions: in vivo
In short: as §1

C[C@@H]1CN(C(=O)OC(C)(C)C)CCN1c1ncc(OCc2ccc(-n3cnnn3)cc2)cn1
logD (physchem; octanol/phosphate buffer): > 4.3

C[C@@H]1CN(C(=O)OC(C)(C)C)CCN1c1ncc(OCc2ccc(S(C)(=O)=O)cc2F)cn1
logD (physchem; octanol/phosphate buffer): 3.7

C[C@@H]1CN(C(=O)OC(C)(C)C)CCN1c1ncc(OCc2ccc(S(C)(=O)=O)cc2C#N)cn1
logD (physchem; octanol/phosphate buffer): 3.3

C[C@@H]1CN(C(=O)OC(C)(C)C)CCN1c1ncc(OCc2ccc(S(C)(=O)=O)cn2)cn1
logD (physchem; octanol/water): 3

CC(C)(C)OC(=O)N1CCN(c2ncc(OCc3ccncc3)cn2)CC1
logD (physchem; octanol/phosphate buffer): 3.4

Cc1cc(COc2cnc(N3CCN(C(=O)OC(C)(C)C)CC3)nc2)ccn1
logD (physchem; octanol/phosphate buffer): 3.7

Cc1cnccc1COc1cnc(N2CCN(C(=O)OC(C)(C)C)CC2)nc1
logD (physchem; octanol/water): 3.8

COc1cnccc1COc1cnc(N2CCN(C(=O)OC(C)(C)C)CC2)nc1
logD (physchem; octanol/phosphate buffer): 3.8

CC(C)(C)OC(=O)N1CCN(c2ncc(OCc3ccncc3F)cn2)CC1
logD (physchem; octanol/phosphate buffer): 3.6

CC(C)(C)OC(=O)N1CCN(c2ncc(OCc3ccncc3C#N)cn2)CC1
logD (physchem; octanol/phosphate buffer): 2.8

Cc1cnccc1COc1cnc(N2CCN(C(=O)OC(C)(C)C)C[C@H]2C)nc1
logD (physchem; octanol/phosphate buffer): 3.8

C[C@@H]1CN(C(=O)OCC(F)(F)F)CCN1c1ncc(OCc2ccncc2C#N)cn1
logD (physchem; octanol/phosphate buffer): 3

C[C@@H]1CN(c2ncc(F)cn2)CCN1c1ncc(OCc2ccncc2C#N)cn1
logD (physchem; octanol/phosphate buffer): 3.4

CC(C)c1nc(N2CCN(c3ncc(OCc4ccncc4C#N)cn3)[C@H](C)C2)no1
Cmax [1]: 2500 nM | AUC(0-t) at 24 h [2]: 119 µM·h | Cmax [3]: 700 nM | half-life [4]: 6 h | Cmax [5]: 1300 nM | half-life [6]: 1 h | hepatocyte CLint [7]: 29 µL/min/1e6 cells | bioavailability [8]: 29% | AUC(0-t) at 12 h [9]: 42 µM·h | bioavailability [10]: 24% | clearance [11]: 49 mL/min/kg | Vd [12]: 2.4 L/kg | AUC(0-t) at 24 h [13]: 11 µM·h | AUC(0-t) at 24 h [14]: 14 µM·h | Cmax [15]: 10000 nM | Cmax [16]: 600 nM | half-life [17]: 3 h | AUC(0-t) at 12 h [18]: 0.7 µM·h | Cmax [19]: 400 nM | logD (physchem; octanol/phosphate buffer): 3.3 | hepatocyte CLint [20]: 67 µL/min/1e6 cells | Cmax [21]: 6300 nM | clearance [22]: 28 mL/min/kg | Vd [23]: 5.1 L/kg | Cmax [24]: 14000 nM | Vd [25]: 4.1 L/kg | Drug excretion [26]: Active | bioavailability [27]: 22% | AUC(0-t) at 6 h [28]: 6.4 µM·h | half-life [29]: 11 h | AUC(0-t) at 24 h [30]: 97 µM·h | half-life [31]: 5 h | AUC(0-t) at 24 h [32]: 2.7 µM·h | Drug excretion [33]: Active | hepatocyte CLint [34]: 5.6 µL/min/1e6 cells | Papp A→B at 10 µM [35]: 85 ×10⁻⁶ cm/s | Cmax [36]: 3500 nM | AUC(0-t) at 24 h [37]: 4 µM·h | clearance [38]: 3.6 mL/min/kg | Stability [39]: Stable | half-life [40]: 1 h

C[C@@H]1CN(c2noc(C3CC3)n2)CCN1c1ncc(OCc2ccncc2C#N)cn1
logD (physchem; octanol/phosphate buffer): 3.1

C[C@@H]1CN(c2noc(C(F)(F)F)n2)CCN1c1ncc(OCc2ccncc2C#N)cn1
logD (physchem; octanol/phosphate buffer): 4

C[C@@H]1CN(c2noc(C(F)F)n2)CCN1c1ncc(OCc2ccncc2C#N)cn1
logD (physchem; octanol/water): 2.9

C[C@@H]1CN(c2nc(C3CC3)no2)CCN1c1ncc(OCc2ccncc2C#N)cn1
logD (physchem; octanol/phosphate buffer): 3.5

C[C@@H]1CN(c2nc(C(F)(F)F)no2)CCN1c1ncc(OCc2ccncc2C#N)cn1
logD (physchem; octanol/water): 3.1
